Measurements taken from ChEMBL document CHEMBL1165883, “Synthesis, evaluation and computational studies on a series of acetophenone based 1-(aryloxypropyl)-4-(chloroaryl) piperazines as potential atypical antipsychotics” (2010).
Active and inactive are the calls of the source. The calls are words filed in the database; no cut-off is given here.

Assays:
[1] = tested on: Mus musculus; assay: Antipsychotic activity in ip dosed albino lyka mouse assessed as reversal of apomorphine-induced mesh climbing response administered 10 mins prior to apomorphine challenge after 10 to 30 mins; format: functional
Procedure, shortened: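 Mice of either sex (26–38 g), six per group, habituated singly in a wire-mesh cage (13 cm diameter, 14 cm high). Compound, saline (control) or clozapine (positive control) given ip; apomorphine 2.5 mg kg^-1 ip 10 min later. Climbing was scored over 60 s in the mesh cage at 10, 15, 20, 25 and 30 min: 1 = one–three paws on mesh, 2 = all four. Three titrated dose levels.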

[2] = tested on: Mus musculus; assay: Antipsychotic activity in ip dosed albino lyka mouse assessed as reversal of apomorphine-induced stereotype response administered 10 mins prior to apomorphine challenge after 10 to 30 mins; format: functional
Procedure, shortened: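 Mice of either sex (26–38 g) received vehicle, compound or clozapine (positive control), then apomorphine 2.5 mg kg^-1 after 10 min. Stereotypy was scored over 60 s in an inverted 500 ml beaker at 10, 15, 20, 25 and 30 min post-apomorphine: 1 = rearing, sniffing or grooming; 2 = licking or biting. Three dose levels, chosen by initial titration.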

| Compound | ED50 [1] | Activity [2] |
| --- | --- | --- |
| CC(=O)c1ccc(OCCCN2CCN(Cc3ccc(Cl)cc3)CC2)cc1 | 50 mg/kg | – |
| CC(=O)c1ccccc1OCCCN1CCN(Cc2ccc(Cl)cc2)CC1 | 10 mg/kg | – |
| CC(=O)c1ccc(OCCCN2CCN(C(=O)c3ccc(Cl)cc3)CC2)cc1 | inactive | Active |
| CC(=O)c1ccccc1OCCCN1CCN(C(=O)c2ccccc2Cl)CC1 | inactive | Active |
| CC(=O)c1ccc(OCCCN2CCN(Cc3ccccc3Cl)CC2)cc1 | 23 mg/kg | – |
| CC(=O)c1ccccc1OCCCN1CCN(Cc2ccccc2Cl)CC1 | 10.5 mg/kg | – |
| Clc1ccc(CN2CCN(Cc3ccc(Cl)cc3)CC2)cc1 | 10.5 mg/kg | 1.02 |
| Clc1ccccc1CN1CCN(Cc2ccccc2Cl)CC1 | 7.2 mg/kg | 0.86 |
| CC(=O)c1ccccc1OCCCN1CCN(C(=O)c2ccc(Cl)cc2)CC1 | inactive | Active |
| CC(=O)c1ccc(OCCCN2CCN(C(=O)c3ccccc3Cl)CC2)cc1 | inactive | Active |
